# Myeloid diff MLP: compounds promoting myeloid differentiation; ER-HoxA9 myeloid progenitors, lysozyme-GFP differentiation, flow cytometry; calls only at 10 µM; 1% of 360,000 active; AID 624256;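 active = normalized GFP-positive differentiation at or above the plate's own cutoff, the solvent-only control mean plus 3 SD; inconclusive = no clear call, values can overlap the other calls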;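 note: cells exposed to compound for four days before flow analysis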
# Vif imaging: inhibitors of HIV Vif. HEK293T cells, Vif self-association by quenched fluorescence, imaging, 24 h. inhibition, % at 7.49 µM. 0.35% of 340,000 active; in the data active = inhibition above about 50%, passing the limit was not always enough; inconclusive = no clear call, values can overlap the other calls; inactive = below about 31%
# T cell HTS: T cell immune modulators affecting CD8 T cell-vesicle binding; 2C CD8+ T cell-vesicle binding, flow cytometry; stronger effect = lower value; response (vesicle binding), % at 7 µM; 0.068% of 330,000 active;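 active = response, share of CD8 T cells binding vesicles, and their 90th percentile fluorescence all below set limits, cut at about 80% in these data, passing the limit was not always enough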;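 note: values below 100% mean blocked vesicle binding to the CD8+ T cells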
#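 Assay system: 2C TCR transgenic mouse naive CD8+ T cells, MACS-purified | Read-out: CD8+ gate FL2 mean fluorescence as % of same-row positive control | Signal: High-throughput flow cytometry with anti-B7-1 and anti-CD8 staining | Timing: Binding step 1.5 h, 37 °C, antibody labelling 20 min, ice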
# CASP6 VEID inh: blocks human caspase-6 cleavage activity; P55212; purified caspase-6, Z-VEID-R110 cleavage fluorescence; inhibition, % at 12.5 µM; 0.53% of 350,000 active;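 active = mean inhibition across replicates at least about 35%, with every replicate also reaching that limit, limit read from the data; inconclusive = only one of the two criteria met; inactive = neither criterion met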;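 note: 0% = median of neutral control wells and 100% = no fluorescence left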
# Target sequence (P55212 24-179 limits assumed): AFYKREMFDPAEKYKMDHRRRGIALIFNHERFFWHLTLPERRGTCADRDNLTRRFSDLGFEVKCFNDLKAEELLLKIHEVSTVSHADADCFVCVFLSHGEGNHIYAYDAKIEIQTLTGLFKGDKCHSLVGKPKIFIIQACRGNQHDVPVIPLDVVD
# Target sequence (P55212 194-293 limits assumed): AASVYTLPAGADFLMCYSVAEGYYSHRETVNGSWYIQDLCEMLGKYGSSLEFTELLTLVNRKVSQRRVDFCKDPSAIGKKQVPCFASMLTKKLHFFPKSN
# * hit, by the source's call; i = inactive; u = inconclusive; x = not tested or not shown; + = active, no number. Sampled rows, rich in hits. Any-hit rate of the full collection: about 1.4%.
SMILES,Myeloid diff MLP,Vif imaging,T cell HTS,CASP6 VEID inh
O=C(Cn1cncn1)NCCCc1ccccc1,i,2,87,75*
CCCc1cc(C(=O)Nc2cnn(Cc3ccc(F)cc3)c2)no1,i,-3,159,-1
Cc1ccc(C)c(Oc2cc(F)nc(N)n2)c1,+,12,358,-4
COc1ccc(-n2c(C)c(C(C)=O)c(C(C)=O)c2C)cc1,i,-3,320,39*
CN(C)C(=O)C[C@H]1CC[C@@H](NC(=O)NC2CCCC2)[C@@H](CO)O1,x,x,x,1
O=C(CCCN1C(=O)/C(=C\c2ccccc2)SC1=S)Nc1ccc(O)cc1C(=O)O,i,1,505,x
C[C@@H]1CN([C@H](C)CO)S(=O)(=O)c2ccc(-c3cccc(F)c3)cc2O[C@@H]1CN(C)S(=O)(=O)c1ccccc1,x,x,x,-5
Cc1ccc(NC(=O)CSCc2ccco2)cc1,i,-5,255,4
C=CCn1c(SCCN2CCOCC2)nc2c1c(=O)[nH]c(=O)n2C,i,-1,255,x
Cc1cc(Oc2ccc(N)cn2)ccc1Cl,+,13,259,2
CCN1C(=O)[C@@H]2[C@@H](c3ccc(-c4ccc(Cl)c(Cl)c4)c(OC)c3)N3CCC[C@@]3(C(=O)OC)[C@@H]2C1=O,i,-18,600,-2
Cc1cccc2cc3c(N)c(C#N)sc3nc12,i,7,836,x
Cc1ccc(N(C(=O)Cn2nnc(-c3ccccc3F)n2)C(C(=O)NC2CCCC2)c2ccncc2)cc1 (configuration not stated),i,-4,105,-2
CNC[C@H]1OCCCC[C@H](C)Oc2ccc(NC(=O)NC3CCCCC3)cc2C(=O)N([C@H](C)CO)C[C@@H]1C,x,x,x,-5
Cc1ccc(/C=N/NC(=O)c2cccc(NC(=O)c3ccccc3Cl)c2)o1,+,10,185,1
O=C(Oc1cccc2cccnc12)c1cccs1,+,5,162,x
CCCN1CCN(c2ncnc3c2nnn3Cc2ccccc2)CC1,+,x,215,x
CCc1nnc(NC(=O)c2sc3nc4cc(C)ccc4cc3c2N)s1,i,170*,176,x
O=C(NCc1cccc(F)c1)c1cccc2c1C(=O)c1ccc(N3CCC(Cc4ccccc4)CC3)cc1S2(=O)=O,+,121*,354,x
C[C@@H]1CN([C@@H](C)CO)S(=O)(=O)c2ccc(C#Cc3ccc(F)cc3)cc2O[C@H]1CN(C)C(=O)CN(C)C,x,x,x,3
CCCc1nc(SCC(=O)N2CCN(c3ccccc3)CC2)c2c(=O)n(C)c(=O)n(C)c2n1,+,-1,504,4
Cc1occc1C(=O)NCc1ccco1,i,-3,251,41*
COC(=O)c1sc2cc([N+](=O)[O-])cc(SCC(C)C)c2c1N,+,2,187,-1
O=C(Cc1ccccc1)Nc1ccc(N2CCOCC2)cc1,i,59*,241,1
C[C@H](O)C#Cc1ccc2c(c1)O[C@H](CN(C)C(=O)CC1CC1)[C@H](C)CN([C@H](C)CO)S2(=O)=O,x,x,x,1
SMILES,Myeloid diff MLP,Vif imaging,T cell HTS,CASP6 VEID inh
CCCNC(=O)C[C@H]1CC[C@H]2[C@@H](COc3ccc(NC(=O)Nc4ccccc4F)cc3C(=O)N2C)O1,x,x,x,2
C[C@@H](NC(=O)C[C@H]1C[C@H]2c3cc(NC(=O)CN(C)C)ccc3O[C@H]2[C@H](CO)O1)c1ccccc1,x,x,x,1
COCC(=O)Nc1ccc2c(c1)[C@H]1C[C@@H](CC(=O)NC3CCCCC3)O[C@H](CO)[C@H]1O2,x,x,x,-3
O=C1C=CC(=O)N1CCCCCCN1C(=O)C=CC1=O,x,x,416,x
O=S(=O)(Nc1nc(-c2ccco2)c(-c2ccco2)s1)c1ccc(F)cc1F,i,1,x,62*
CO[C@@H]1CN(C)C(=O)c2ccc(NC(=O)C3CC3)cc2OC[C@@H](C)N(CCc2ccccc2)C[C@H]1C,x,x,x,1
O=C(NCCCn1cccn1)C1CCC(=O)N(Cc2cccc(C(F)(F)F)c2)C1 (configuration not stated),i,7,i,x
CC(=O)Nc1ccc(C(=O)N2CCN(S(=O)(=O)c3ccc4c(c3)OCCCO4)CC2)cc1,i,41,350,-140
CCCNC(=O)N1CC2(CCN(CC3CC3)CC2)c2c(n(C)c3cc(OC)ccc23)[C@H]1CO,x,x,x,-7
Cc1ccc2[nH]c3ccccc3c(=O)c2c1,i,-2,294,0
CCn1c2ccccc2c2cc(NC(=O)c3ccc(Br)o3)ccc21,+,-3,257,x
CCN(CC)C(=O)c1cccc(NC(=O)CC23CC4CC(CC(C4)C2)C3)c1,+,17,200,0
Clc1ccc2c(NCCNC3CCCCC3)ccnc2c1,+,u,x,-24
O=C(c1ccccc1NS(=O)(=O)c1ccc([N+](=O)[O-])cc1[N+](=O)[O-])N1O[C@@H]2C=C[C@H]1C2,i,-5,x,37*
CCN(C[C@H]1N[C@@](CC)(C(=O)OC)[C@H]2C(=O)N(Cc3ccccc3)C(=O)[C@@H]12)C(=O)Nc1ccc(C(F)(F)F)cc1,i,0,265,0
CCOC(=O)C1=C(C)NC(=O)NC1c1ccc(N2CCC(c3ccccc3)=N2)cc1 (configuration not stated),+,14,156,x
Cn1c(SCCOc2ccccc2Cl)nnc1-c1ccncc1,i,-1,346,35*
CN(C)CCCNC(=O)[C@H]1[C@H](CO)[C@H]2Cn3c(cccc3=O)[C@@H]1N2CC1CC1,x,x,x,1
C[C@H](NC(=O)C[C@H]1C[C@@H]2c3cc(NC(=O)CN(C)C)ccc3O[C@@H]2[C@@H](CO)O1)c1ccccc1,x,x,x,1
C[C@H](CO)N1C[C@H](C)[C@H](CN(C)S(=O)(=O)c2ccccc2)Oc2c(NC(=O)C3CCOCC3)cccc2C1=O,x,x,x,1
O=S(=O)(Cc1ccccc1)C(CCCc1ccccc1)S(=O)(=O)Cc1ccccc1,+,-10,x,0
COc1cccc(CN(C)C[C@H]2OCc3ccccc3-c3c(n(C)c4ccccc34)C(=O)N([C@@H](C)CO)C[C@H]2C)c1,x,x,x,-2
Cc1cc(O)c2c(c1)C(=O)c1cccc(O)c1C2=O,x,x,x,4
C=CCNc1nc(-c2cccs2)c(CC(=O)O)s1,i,-3,957,7
CCC(=O)N1[C@@H]2c3cccc(=O)n3C[C@@H]2[C@@H](CO)[C@@H]1C(=O)N[C@@H](C)c1ccccc1,x,x,x,-2
CC(C)C#Cc1cnc2c(c1)C(=O)N([C@@H](C)CO)C[C@H](C)[C@H](CN(C)C(=O)Nc1ccc(F)cc1)O2,x,x,x,1
CCN1C[C@@H]2[C@@H]3C(=O)N(Cc4ccccc4)C(=O)[C@@H]3[C@](Cc3ccccc3)(C1=O)N2C(=O)c1ccc(C(F)(F)F)cc1,+,-2,x,6
CN(CC(=O)NCCc1ccc(S(N)(=O)=O)cc1)S(=O)(=O)c1cccc2nsnc12,+,2,263,1

# Assay outcomes: PubChem, several laboratories
